Among the data in ChEMBL document CHEMBL4261635, “Simplified lipid II-binding antimicrobial peptides: Design, synthesis and antimicrobial activity of bioconjugates of nisin rings A and B with pore-forming peptides” (2018) are Activity and MIC values, retold here.

Converted amounts (≈) assume the structure as drawn. The source made the active and inactive calls. No cut-off for these calls is given here. Where a SMILES comes first, the peptide text is derived from it. [ ]: non-standard residue; d: D form. Nspe = C[C@H](NCC(=O)O)c1ccccc1; Nlys = NCCCCNCC(=O)O Some results are limits rather than exact numbers.

In one test the test system is Escherichia coli. The experiment in a line: Antibacterial activity against Escherichia coli at 1 mg/ml after 48 hrs by agar well diffusion method. Format: functional, organism-based. The essentials:
(§1)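 Compounds dissolved at 1 mg/mL in sterile water; 25 μL placed in 8 mm wells punched in LB agar plates spread with 100 μL overnight culture (grown at 37 °C in Nutrient Broth No. 2 with shaking). Plates incubated 48 h at 37 °C (M. luteus initially at 30 °C, later 37 °C); activity scored as a visible zone of growth inhibition.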
(In agar diffusion tests the substance spreads into inoculated agar from a disc or well.)

The subject of the next test is Pseudomonas aeruginosa. The experiment in a line: Antibacterial activity against Pseudomonas aeruginosa at 1 mg/ml after 48 hrs by agar well diffusion method. Format: functional, organism-based. The procedure, abridged:
as §1

In test [1] the test system is Micrococcus luteus. The experiment in a line: Antibacterial activity against Micrococcus luteus at 1 mg/ml after 48 hrs by agar well diffusion method. Format: functional, organism-based. The procedure, abridged:
as §1

The test system of test [2] is Micrococcus luteus. As to the kind of experiment: Antibacterial activity against Micrococcus luteus after 20 hrs by broth microdilution assay. The format is functional. The essentials:
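Two-fold serial dilution in Nutrient Broth No. 2 containing 1% DMSO, from 0.60 mM stocks (sterile water, 1% DMSO, sonicated 30 s). Each well received 10 μL overnight M. luteus culture adjusted to OD 0.817 (of a 1 in 10 dilution), 250 μL final volume. Sealed, incubated 20 h at 37 °C, then OD read. MIC is the lowest concentration with no visible growth by eye.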
On the technique in general: Broth dilution looks for growth in wells or tubes with falling amounts of substance.

By MIC is commonly meant the lowest concentration found to suppress growth. Lower therefore signals greater potency.

For the compound `NC[C@H]1O[C@H](O[C@H]2[C@H](O)[C@@H](O[C@H]3O[C@H](CO)[C@@H](O)[C@H](N)[C@H]3O)[C@H](N)C[C@@H]2N)[C@H](O)[C@@H](O)[C@@H]1O`, the result in the test on Escherichia coli, in the test on Pseudomonas aeruginosa and with Micrococcus luteus [1] was Active.

Compound `CC[C@H](C)[C@H](NC(=O)CN)C(=O)NCC(=O)N[C@@H](CCCCN)C(=O)N[C@@H](Cc1ccccc1)C(=O)N[C@@H](CC(C)C)C(=O)N[C@@H](CCCCN)C(=O)N[C@@H](CCCCN)C(=O)N[C@@H](C)C(=O)N[C@@H](CCCCN)C(=O)N[C@@H](CCCCN)C(=O)N[C@@H](Cc1ccccc1)C(=O)NCC(=O)N[C@@H](CCCCN)C(=O)N[C@@H](C)C(=O)N[C@@H](Cc1ccccc1)C(=O)N[C@H](C(=O)N[C@@H](CCCCN)C(=O)N[C@H](C(=O)N[C@@H](CC(C)C)C(=O)N[C@@H](CCCCN)C(=O)N[C@@H](CCCCN)C(N)=O)[C@@H](C)CC)C(C)C` [PEXIGANAN] (H-GIGKFLKKAKKFGKAFVKILKK-NH2) showed a minimal inhibitory concentration (MIC) with Micrococcus luteus [2] of 0.75 µM (≈ 1.86 µg/mL).

As to `CC[C@H](C)[C@H](N)C(=O)N[C@@H](CC(=O)O)C(=O)N[C@@H](Cc1c[nH]c2ccccc12)C(=O)N[C@@H](CCCCN)C(=O)N[C@@H](CCCCN)C(=O)N[C@@H](CC(C)C)C(=O)N[C@@H](CC(C)C)C(=O)N[C@@H](CC(=O)O)C(=O)N[C@@H](C)C(=O)N[C@@H](C)C(=O)N[C@@H](CCCCN)C(=O)N[C@@H](CCC(N)=O)C(=O)N[C@H](C(=O)N[C@@H](CC(C)C)C(N)=O)[C@@H](C)CC` (H-IDWKKLLDAAKQIL-NH2), the outcome in the test on Escherichia coli and in the test with Pseudomonas aeruginosa was inactive. This compound also showed an MIC in the test with Micrococcus luteus [2] of 1.5 µM (≈ 2.48 µg/mL). In addition, the outcome in the test with Micrococcus luteus [1] was Active.

For `C=C(NC(=O)[C@@H](NC(=O)[C@H](Cc1cnc[nH]1)NC(=O)[C@@H](NC(=O)[C@H](CO)NC(=O)[C@@H]1CS[C@@H](C)[C@@H]2NC(=O)[C@H](C)NC(=O)[C@@H](NC(=O)[C@H](CCCCN)NC(=O)[C@H](CCSC)NC(=O)[C@H](CC(N)=O)NC(=O)[C@@H]3CS[C@@H](C)[C@H](NC(=O)[C@H](CCCCN)NC(=O)[C@@H]4CS[C@@H](C)[C@H](NC(=O)[C@@H]5CSC[C@H](NC(=O)/C(=C/C)NC(=O)[C@@H](N)[C@@H](C)CC)C(=O)N[C@@H]([C@@H](C)CC)C(=O)NC(=C)C(=O)N[C@@H](CC(C)C)C(=O)N5)C(=O)N5CCC[C@H]5C(=O)NCC(=O)N4)C(=O)NCC(=O)N[C@@H](C)C(=O)N[C@@H](CC(C)C)C(=O)N[C@@H](CCSC)C(=O)NCC(=O)N3)[C@H](C)SC[C@H](NC2=O)C(=O)N[C@@H](CC(N)=O)C(=O)N1)[C@@H](C)CC)C(C)C)C(=O)N[C@@H](CCCCN)C(=O)O`, the result in the test with Escherichia coli and in the test on Pseudomonas aeruginosa was inactive. Also, in the test on Micrococcus luteus [2], the lowest concentration to inhibit growth (MIC) was 0.0234 µM (≈ 0.0779 µg/mL). In the test with Micrococcus luteus [1], the result was Active.

In the test with Micrococcus luteus [2], `C[C@@H](c1ccccc1)N(CC(N)=O)C(=O)CN(C(=O)CN(CCCCN)C(=O)CN(C(=O)CN(C(=O)CN(CCCCN)C(=O)CN(C(=O)CN(C(=O)CN(CCCCN)C(=O)CN(C(=O)CN(C(=O)CNCCCCN)[C@@H](C)c1ccccc1)[C@@H](C)c1ccccc1)[C@@H](C)c1ccccc1)[C@@H](C)c1ccccc1)[C@@H](C)c1ccccc1)[C@@H](C)c1ccccc1)[C@@H](C)c1ccccc1` (H-[Nlys][Nspe][Nspe][Nlys][Nspe][Nspe][Nlys][Nspe][Nspe][Nlys][Nspe][Nspe]-NH2) had an MIC of 1.5 µM (≈ 2.73 µg/mL).

Turning to `C=C1NC(=O)[C@H]([C@@H](C)CC)NC(=O)[C@@H](NC(=O)/C(=C/C)NC(=O)[C@@H](N)[C@@H](C)CC)CSC[C@@H](C(=O)N[C@@H]2C(=O)N3CCC[C@H]3C(=O)NCC(=O)N[C@H](C(=O)N[C@@H](CCCCN)C(=O)NCc3cn(CCCC[C@H](N)C(=O)NCCOCCOCCOCCOCCC(=O)N[C@H](C(=O)N[C@@H](CC(=O)O)C(=O)N[C@@H](Cc4c[nH]c5ccccc45)C(=O)N[C@@H](CCCCN)C(=O)N[C@@H](CCCCN)C(=O)N[C@@H](CC(C)C)C(=O)N[C@@H](CC(C)C)C(=O)N[C@@H](CC(=O)O)C(=O)N[C@@H](C)C(=O)N[C@@H](C)C(=O)N[C@@H](CCCCN)C(=O)N[C@@H](CCC(N)=O)C(=O)N[C@H](C(=O)N[C@@H](CC(C)C)C(N)=O)[C@@H](C)CC)[C@@H](C)CC)nn3)CS[C@H]2C)NC(=O)[C@H](CC(C)C)NC1=O`, the outcome with Escherichia coli and in the test with Pseudomonas aeruginosa was inactive. Besides, in the test with Micrococcus luteus [2], the lowest concentration to inhibit growth (MIC) was 3 µM (≈ 9.73 µg/mL). Also, the result in the test with Micrococcus luteus [1] was Active.

Regarding `C#CCNC(=O)[C@H](CCCCN)NC(=O)[C@@H]1CS[C@@H](C)[C@H](NC(=O)[C@@H]2CSC[C@H](NC(=O)/C(=C/C)NC(=O)[C@@H](N)[C@@H](C)CC)C(=O)N[C@@H]([C@@H](C)CC)C(=O)NC(=C)C(=O)N[C@@H](CC(C)C)C(=O)N2)C(=O)N2CCC[C@H]2C(=O)NCC(=O)N1`, the result in the test on Escherichia coli and in the test with Pseudomonas aeruginosa was inactive. Further, the MIC in the test with Micrococcus luteus [2] was > 12 µM. In addition, the result with Micrococcus luteus [1] was Active.
